Published values pooled from the literature.
Compare with care: the assays were run in different laboratories.
Kir1 channel protein: Kir1 channel protein (Aedes aegypti, UniProt L0EQS9)
NTSR1: Neurotensin receptor type 1 (NTSR1, Homo sapiens, UniProt P30989)
MMP14: Matrix metalloproteinase-14 (MMP14, Homo sapiens, UniProt P50281)
RPS6KA5: Ribosomal protein S6 kinase alpha-5 (RPS6KA5, Homo sapiens, UniProt O75582)
PDE11A: Dual 3',5'-cyclic-AMP and -GMP phosphodiesterase 11A (PDE11A, Homo sapiens, UniProt Q9HCR9)
ABHD6: Monoacylglycerol lipase ABHD6 (ABHD6, Homo sapiens, UniProt Q9BV23)

Structure (SMILES)	target	observed	action	method	pH	notes	IC50 [nM]
O=[N+]([O-])c1ccc(N2CCN(S(=O)(=O)c3ccccc3)CC2)cc1NCc1cccnc1	Kir1 channel protein	ion flux	inhibitor				550
CC(C)=CCCC(C)=CCn1cc(CC(P(=O)(O)O)P(=O)(O)O)nn1	Protein farnesyltransferase (Rattus norvegicus, UniProt Q02293+Q04631)	enzyme activity	inhibitor	HPLC			500000
Cc1cc(O)cc(C)c1C[C@H](NC(=O)[C@@H]1CCCN1C(=O)[C@H](CCCNC(=N)N)NC(=O)[C@H](CCCNC(=N)N)N(C)C(=O)CNC(=O)[C@@H](CO)NC(=O)CNC(=O)[C@H](Cc1cn(CCNC(=O)[C@H](CCCNC(=N)N)NC(=O)[C@H](CC(C)C)NC(=O)C2OC2C(=O)O)nn1)NC(=O)CN1CCN(CC(=O)O)CCN(CC(=O)O)CCN(CC(=O)O)CC1)C(=O)N[C@H](C(=O)N[C@@H](CC(C)C)C(=O)O)C(C)(C)C (mixture of isomers)	NTSR1	ligand displacement		radioligand			73
C=CC(=O)Nc1cc(Nc2nccc(Nc3cc(Cl)c(F)cc3C(C)(C)O)n2)c(OC)cc1N1CC[C@@H](N(C)C)C1	Receptor tyrosine-protein kinase erbB-4 (ERBB4, Homo sapiens, UniProt Q15303)	enzyme activity	inhibitor			with preincubation	704
Cc1noc(-c2cc3cc(-c4nc(C(N)=O)[nH]c4C)ccc3[nH]2)n1	MMP14	enzyme activity	inhibitor				> 28000
CS(=O)(=O)N1CCN(c2ccc([N+](=O)[O-])c(NCc3cccnc3)c2)CC1	Kir1 channel protein	ion flux	inhibitor				44000
COc1ccc(F)cc1C(=O)NCc1ccc(-c2nn([C@@H](C)C(F)(F)F)c(N)c2C(N)=O)cc1	Tyrosine-protein kinase BTK (BTK, Homo sapiens, UniProt Q06187, C481S)	phosphorylation in cells	inhibitor				8.1
O=[N+]([O-])c1ccc(N2CCN(S(=O)(=O)c3ccc(F)cc3)CC2)cc1NCc1ccccn1	Kir1 channel protein	ion current	inhibitor	patch clamp			35.5
CC/C(=N\NC(=O)C(C)Nc1ccccc1)c1ccc(O)c(C)c1O (centres unmarked)	RPS6KA5	enzyme activity	inhibitor				13.2
O=[N+]([O-])c1ccc(N2CCN(S(=O)(=O)c3ccc(Cl)cc3)CC2)cc1NCc1ccco1	Kir1 channel protein	ion flux	inhibitor				840
COc1cc(C[C@H]2C(=O)OC[C@@H]2Cc2ccc(OC)c(OC)c2)ccc1O	PDE11A	enzyme activity	inhibitor				> 20000
COc1cc2c(NC3CCN(C)CC3)nc(N3CCCN(C)CC3)nc2cc1OCCCN(C)C	Lysine-specific demethylase 4E (KDM4E, Homo sapiens, UniProt B2RXH2)	enzyme activity	inhibitor				> 57000
O=[N+]([O-])c1ccc(N2CCN(S(=O)(=O)c3ccc(F)cc3)CC2)cc1NCc1cccnc1	Kir1 channel protein	ion current	inhibitor	patch clamp			57
CCNC(=O)c1nc(-c2ccc3[nH]c(-c4nc(C)no4)cc3c2)c(C)[nH]1	MMP14	enzyme activity	inhibitor				> 20000
CC[C@H](C)[C@H](NC(C)=O)C(=O)N[C@@H](CCC(=O)O)C(=O)N[C@H](C(=O)N[C@H](C=O)CC(=O)O)[C@@H](C)O	Caspase-8 (CASP8, Homo sapiens, UniProt Q14790)	enzyme activity	inhibitor				1.74
Cc1cnc(-c2ccc(-c3ccc(NC(=O)Nc4c(F)cc(F)cc4F)cc3F)c3c2C(=O)NC3)[nH]1	Vascular endothelial growth factor receptor 1 (FLT1, Homo sapiens, UniProt P17948)	enzyme activity	inhibitor				> 1000
Cc1cc(Cc2cc(C)cc(C(C)(C)C)c2O)c(O)c(C(C)(C)C)c1	Sarcoplasmic/endoplasmic reticulum calcium ATPase 1 (ATP2A1, Oryctolagus cuniculus, UniProt P04191)	ATPase activity	inhibitor	absorbance	pH 7.3		3600
O=C(Nc1c[nH]nc1C(=O)NC1CCNCC1)c1cc(F)cc(F)c1	Cyclin-dependent kinase 17 (CDK17, Homo sapiens, UniProt Q00537)	target engagement in cells		BRET			1900
O=[N+]([O-])c1ccc(N2CCN(S(=O)(=O)c3ccc(F)cc3)CC2)cc1NCc1ccco1	Kir1 channel protein	ion flux	inhibitor				1290
Cn1nc(C(=O)NCc2ccc(C(=O)O)cc2)cc1-c1ccc2[nH]c(-c3cncnc3)cc2c1	MMP14	enzyme activity	inhibitor				> 20000
CN1CCN(c2ccc(Nc3ncc4cc(C#N)c(=O)n(C5CCCC5)c4n3)cc2)CC1	RPS6KA5	enzyme activity	inhibitor				9210
O=S(=O)(c1ccc(Cl)cc1)N1CCN(c2ccc(C(F)(F)F)c(NCc3ccncc3)c2)CC1	Kir1 channel protein	ion flux	inhibitor				4000 to 9000
Cc1cc(O)cc(C)c1C[C@H](NC(=O)[C@@H]1CCCN1C(=O)[C@H](CCCNC(=N)N)NC(=O)[C@H](CCCNC(=N)N)N(C)C(=O)[C@@H](CCC(N)=O)NC(=O)[C@@H](CCC(N)=O)NC(=O)[C@@H](CCC(N)=O)NC(=O)[C@H](Cc1cn(CCNC(=O)[C@H](CC(C)C)NC(=O)[C@H](CC(C)C)NC(=O)C2OC2C(=O)O)nn1)NC(=O)CN1CCN(CC(=O)O)CCN(CC(=O)O)CCN(CC(=O)O)CC1)C(=O)N[C@H](C(=O)N[C@@H](CC(C)C)C(=O)O)C(C)(C)C (mixture of isomers)	NTSR1	ligand displacement		radioligand			92
CSc1ccc(/C=C2/C(C)=C(CC(=O)O)c3cc(F)ccc32)cc1	PDE11A	enzyme activity	inhibitor				> 100000
O=S(=O)(c1ccc(F)cc1)N1CCN(c2cccc(NCc3ccncc3)c2)CC1	Kir1 channel protein	ion flux	inhibitor				4000 to 9000
O=C(Oc1nsnc1N1CCC2CCCCC2C1)N1CCCCC1 (centres unmarked)	ABHD6	enzyme activity	inhibitor	fluorescence		lysate	560
Cn1nc(C(=O)NCc2ccc(C(=O)O)cc2)cc1-c1ccc2[nH]c(-c3ccncc3)cc2c1	MMP14	enzyme activity	inhibitor				> 20000
COc1ccc(F)cc1C(=O)NCc1ccc(-c2nn([C@@H](C)C(F)(F)F)c(N)c2C(N)=O)cc1	Tyrosine-protein kinase BTK (BTK, Homo sapiens, UniProt Q06187)	phosphorylation in cells	inhibitor	western blot			4.2
O=C(Oc1nsnc1N1CCCCC1)N1CCOCC1	ABHD6	enzyme activity	inhibitor	fluorescence		lysate	52
